Reference: ChEMBL document CHEMBL4368899, “Novel carbohydrate modified berberine derivatives: synthesis and in vitro anti-diabetic investigation” (Medchemcomm, 2019)

Columns and labels:
HepG2 [1] = test: Cytotoxicity against human HepG2 cells after 12 hrs by CCK-8 assay; format: cell-based; conditions: for IC50: Homo sapiens, HepG2, 12 h; for Activity: human, hepg2, 12 h
Method in brief: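 Cells were cultured in DMEM/10% heat-inactivated FBS with penicillin/streptomycin at 37 °C, 5% CO2, and harvested with trypsin at 80–90% confluence. They were plated at 1×10^5 cells per mL, and medium was refreshed after 12 h. Cells were treated 12 h with 0.2–625 µg mL⁻¹ compound dissolved in 0.5% DMSO–water. CCK-8 was added for 4 h, then A570 read, correcting for compound colour. IC50 is relative to untreated cells as 100%. n = 3.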

[2] = Aqueous solubility of compound; format: physicochemical; conditions: water
HepG2 [3] = test: Antidiabetic activity in human HepG2 cells assessed as increase in glucose consumption at 5 ug/mL after 48 hrs by glucose oxidase method relative to berberine; format: functional
Method in brief: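 HepG2 cells were grown in DMEM with 10% heat-inactivated FBS and penicillin/streptomycin. They were seeded at 2×10^5 cells per well and cultured 12 h at 37 °C in 5% CO2. Cells were then exposed to 5.0 µg mL⁻¹ compound for two days. A DMSO solvent control and a blank were run. Glucose was measured by glucose oxidase. Consumption = blank-well glucose minus glucose remaining in treated wells. Means ± SD, n = 8, expressed as % increase over berberine.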

[4] = Stability of compound in acetonitrile/water at 1:1 ratio at pH 1.5 assessed as compound degradation after 5 hrs by HPLC analysis; format: physicochemical; conditions: acetonitrile/water 1:1, pH 1.5; read-out: Drug degradation
Method in brief: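 Remaining compound after 5 h was quantified by HPLC on a C8 column (250 × 4.6 mm, 5 µm). Elution used 50% acetonitrile in 0.05 mol L⁻¹ aqueous KH2PO4 at 1 mL min⁻¹, with detection at 320 nm.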

| SMILES | IC50 (HepG2 [1]) | Activity (HepG2 [1]) | solubility [2] | Activity (HepG2 [3]) | degraded at 5 h [4] |
| --- | --- | --- | --- | --- | --- |
| COc1ccc2cc3[n+](cc2c1OCc1cn([C@H]2O[C@H](CO)[C@@H](O)[C@H](O)[C@@H]2O)nn1)CCc1cc2c(cc1-3)OCO2.[Cl-] | 72.2 µg/mL | Dose-dependent effect | 9000 µg/mL | 10.81% | 0.3% |
| COc1ccc2cc3[n+](cc2c1OCc1cn([C@@H]2O[C@H](CO)[C@@H](O)[C@H]2O)nn1)CCc1cc2c(cc1-3)OCO2.[Cl-] | 44 µg/mL | Dose-dependent effect |  | 14.83% |  |
| COc1ccc2cc3[n+](cc2c1OCc1cn([C@@H]2O[C@H](CO)[C@@H](O)[C@H](O)[C@H]2O)nn1)CCc1cc2c(cc1-3)OCO2.[Cl-] | 62.9 µg/mL | Dose-dependent effect |  | 2.23% |  |
| COc1ccc2cc3[n+](cc2c1OCc1cn([C@@H]2O[C@@H](C)[C@H](O)[C@@H](O)[C@H]2O)nn1)CCc1cc2c(cc1-3)OCO2.[Cl-] | 49.3 µg/mL | Dose-dependent effect |  | -3.6% |  |
| COc1ccc2cc3[n+](cc2c1OCc1cn([C@@H]2O[C@H](CO)[C@H](O)[C@H](O)[C@H]2O)nn1)CCc1cc2c(cc1-3)OCO2.[Cl-] | 59.3 µg/mL | Dose-dependent effect |  | 0.21% |  |
| COc1ccc2cc3[n+](cc2c1OC)CCc1cc2c(cc1-3)OCO2.[Cl-] [BERBERINE CHLORIDE] | 53.9 µg/mL |  | 1750 µg/mL |  | 1.8% |
